Values after ≈ are worked out from the molar mass of the structure shown.
Columns and labels:
Type in all cases: functional
Salmonella enterica = experiment: Antibacterial activity against Salmonella enterica MTCC 735 assessed as zone of inhibition at 100 uL after 24 hrs by agar well-diffusion method
Escherichia coli = experiment: Antibacterial activity against Escherichia coli MTCC 730 assessed as zone of inhibition at 100 uL after 24 hrs by agar well-diffusion method
Method in brief: (§1)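 Mueller-Hinton agar plates swabbed with a bacterial suspension adjusted to 1.5×10^8 CFU/ml. Each 5 mm well received 100 µl of compound, and plates were incubated at 37°C for 24 h. Chloramphenicol (30 mcg) was the positive control and DMSO the negative control. Inhibition zones around wells were measured manually, in triplicate.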

Bacillus cereus [1] = experiment: Antibacterial activity against Bacillus cereus MTCC 430 after 18 hrs by TTC staining based broth microdilution method; conditions: MTCC 430, 18 h
Method in brief: (§2)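 Broth microdilution in Mueller-Hinton broth. 50 µl of inoculum from a 0.5 McFarland suspension was added to 50 µl of compound, giving final concentrations of 0.024–400 mg/ml in DMSO. Sealed plates were incubated at 37°C for 18 h, then 50 µl of 0.5% TTC was added for 1 h in the dark. MIC was the lowest concentration with no visible growth (well stays clear). Triplicate; mean ± SD.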

Klebsiella pneumoniae [2] = experiment: Antibacterial activity against Klebsiella pneumoniae MTCC 109 after 18 hrs by TTC staining based broth microdilution method; conditions: MTCC 109, 18 h; method in brief: as §2
Bacillus cereus [3] = experiment: Antibacterial activity against Bacillus cereus MTCC 430 assessed as zone of inhibition at 100 uL after 24 hrs by agar well-diffusion method; method in brief: as §1
Klebsiella pneumoniae [4] = experiment: Antibacterial activity against Klebsiella pneumoniae MTCC 109 assessed as zone of inhibition at 100 uL after 24 hrs by agar well-diffusion method; method in brief: as §1
Streptococcus pyogenes = experiment: Antibacterial activity against Streptococcus pyogenes MTCC 1925 assessed as zone of inhibition at 100 uL after 24 hrs by agar well-diffusion method; method in brief: as §1

| SMILES | inhibition zone (IZ) (Salmonella enterica) [mm] | inhibition zone (IZ) (Escherichia coli) [mm] | MIC (Bacillus cereus [1]) [µg/mL] | MIC (Klebsiella pneumoniae [2]) [µg/mL] | inhibition zone (IZ) (Bacillus cereus [3]) [mm] | inhibition zone (IZ) (Klebsiella pneumoniae [4]) [mm] | inhibition zone (IZ) (Streptococcus pyogenes) [mm] |
| --- | --- | --- | --- | --- | --- | --- | --- |
| COc1cc(C(c2c(C)[nH][nH]c2=O)C2C(=O)NC(=O)NC2=O)ccc1O (configuration not stated) | 10 | 17 | 390 (≈ 1080 µM) | 780 (≈ 2160 µM) | 20 | 16 | 16 |
| CC1(C)CC(=O)C(C(C2=C(O)CC(C)(C)CC2=O)c2cccc(F)c2)=C(O)C1 | 0 | 0 |  |  | 0 | 0 | 0 |
| Cc1[nH][nH]c(=O)c1C(c1ccc(Cl)cc1)C1C(=O)NC(=O)NC1=O (configuration not stated) | 11 | 17 | 1560 (≈ 4470 µM) | 390 (≈ 1120 µM) | 17 | 21 | 16 |
| COc1cc(C(c2c(C)[nH][nH]c2=O)C2C(=O)NC(=O)NC2=O)cc(OC)c1OC (configuration not stated) | 11 | 13 | 1560 (≈ 3860 µM) | 390 (≈ 964 µM) | 13 | 19 | 17 |
| CC1(C)CC(=O)C(C(C2=C(O)CC(C)(C)CC2=O)c2ccc(Br)cc2)=C(O)C1 | 0 | 11 |  |  | 11 | 11 | 10 |
| CN(C)c1ccc(C(C2=C(O)CC(C)(C)CC2=O)C2=C(O)CC(C)(C)CC2=O)cc1 | 0 | 0 |  |  | 0 | 0 | 0 |
| Cc1ccc(C(c2c(C)[nH][nH]c2=O)C2C(=O)NC(=O)NC2=O)cc1 (configuration not stated) | 10 | 12 | 6250 (≈ 19000 µM) | 3120 (≈ 9500 µM) | 12 | 10 | 11 |
| Cc1[nH][nH]c(=O)c1C(c1cccc([N+](=O)[O-])c1)C1C(=O)NC(=O)NC1=O (configuration not stated) | 10 | 11 | 1560 (≈ 4340 µM) | 780 (≈ 2170 µM) | 13 | 15 | 14 |
| COc1ccc(C(C2=C(O)CC(C)(C)CC2=O)C2=C(O)CC(C)(C)CC2=O)cc1OC | 0 | 0 |  |  | 0 | 0 | 0 |
| Cc1[nH][nH]c(=O)c1C(c1ccccc1[N+](=O)[O-])C1C(=O)NC(=O)NC1=O (configuration not stated) | 10 | 11 | 6250 (≈ 17400 µM) | 3120 (≈ 8680 µM) | 14 | 13 | 12 |
| O=c1oc2ccccc2c(O)c1C(c1cccc(Br)c1)c1c(O)c2ccccc2oc1=O | 11 | 19 | 3120 (≈ 6350 µM) | 390 (≈ 794 µM) | 13 | 20 | 21 |
| O=c1oc2ccccc2c(O)c1C(c1cccc(F)c1)c1c(O)c2ccccc2oc1=O | 12 | 18 | 780 (≈ 1810 µM) | 390 (≈ 906 µM) | 15 | 21 | 21 |
| Cc1[nH][nH]c(=O)c1C(c1ccc(N(C)C)cc1)C1C(=O)NC(=O)NC1=O (configuration not stated) | 12 | 10 | 3120 (≈ 8730 µM) | 3120 (≈ 8730 µM) | 13 | 10 | 10 |
| CC1(C)CC(=O)C(C(C2=C(O)CC(C)(C)CC2=O)c2ccc(Cl)cc2)=C(O)C1 | 0 | 0 |  |  | 0 | 0 | 0 |
| Cc1[nH][nH]c(=O)c1C(c1ccc(Br)cc1)C1C(=O)NC(=O)NC1=O (configuration not stated) | 10 | 15 | 780 (≈ 1980 µM) | 780 (≈ 1980 µM) | 15 | 15 | 17 |
| CCOc1ccc(C(C2=C(O)CC(C)(C)CC2=O)C2=C(O)CC(C)(C)CC2=O)cc1 | 0 | 0 |  |  | 0 | 0 | 0 |
| Cc1ccc(C(c2c(O)c3ccccc3oc2=O)c2c(O)c3ccccc3oc2=O)cc1 | 10 | 19 | 390 (≈ 915 µM) | 390 (≈ 915 µM) | 18 | 20 | 25 |

Reference: ChEMBL document CHEMBL4152354, “A reusable magnetic nickel nanoparticle based catalyst for the aqueous synthesis of diverse heterocycles and their evaluation as potential anti-bacterial agent” (2018)
